# Results published in ChEMBL document CHEMBL2406979, “Antitumor activity of 2-hydroxycinnamaldehyde for human colon cancer cells through suppression of β-catenin signaling” (J Nat Prod, 2013).
# Activity calls are given as the source filed them. The calls are words filed in the database; no cut-off is given here.
# Assays:
# [1] = tested on: HCT-116; assay: Inhibition of Wnt/beta-catenin signaling pathway in human HCT116 cells assessed as downregulation of CCND1 mRNA expression at 5 to 10 uM after 12 hrs by real-time PCR analysis; assay type: cell-based
# Procedure, shortened: (§1)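 HCT116 cells treated 12 h. Total RNA by TRI reagent, reverse-transcribed, SYBR Green real-time PCR: 40 cycles of 95 °C 20 s, 56 °C 20 s, 72 °C 30 s. Fold change by 2^−ΔΔCT normalized to β-actin, relative to untreated control; quadruplicate.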
# [2] = tested on: HCT-116; assay: Inhibition of Beta-catenin/TCF complex binding to DNA in human HCT116 cells at 5 to 10 uM after 30 mins by electrophoretic mobility shift assay; assay type: cell-based
# Procedure, shortened: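 HCT116 cells (1 × 10^6) treated 30 min. Nuclear extract made by NP-40 hypotonic lysis, then 420 mM NaCl hypertonic extraction; protein by Bradford. Binding: 8 μg nuclear protein with 1.5 pmol biotin-labeled TCF binding probe, 15 °C for 30 min, read by EMSA against vehicle-treated cells.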
# [3] = tested on: HCT-116; assay: Inhibition of Wnt/beta-catenin codon 45 deletion mutant signaling pathway human HCT116 cells assessed as inhibition of TCF4 transcriptional activity after 24 hrs by TOPflash reporter gene assay; assay type: cell-based
# Procedure, shortened: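 HCT116 cells seeded at 1.5 × 10^4/well and lipofected after 24 h with 0.1 μg TOPflash (or FOPflash) plus 0.005 μg Renilla; no β-catenin/TCF4 added. Treated 24 h for 24 h. Dual luciferase, Renilla-normalized, relative to vehicle; means ± SD, n = 3, four separate determinations.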
# [4] = tested on: HEK293; assay: Inhibition of Wnt/beta-catenin (unknown origin) signaling pathway expressed in HEK293 cells assessed as inhibition of TCF4 transcriptional activity at 5 to 40 uM after 24 hrs by FOPflash reporter gene assay; assay type: cell-based; details: Homo sapiens
# Procedure, shortened: (§2)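 HEK293 cells seeded at 1.5 × 10^4/well. After 24 h, lipofected with 0.1 μg TOPflash or FOPflash, 0.005 μg Renilla, 0.02 μg β-catenin and 0.004 μg TCF4 vectors. Treated 24 h after transfection for 24 h. Dual luciferase read-out, firefly normalized to Renilla, relative to vehicle; triplicate.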
# [5] = tested on: HEK293; assay: Inhibition of Wnt/beta-catenin (unknown origin) signaling pathway expressed in HEK293 cells assessed as inhibition of TCF4 transcriptional activity after 24 hrs by TOPflash reporter gene assay; assay type: cell-based; details: Homo sapiens; procedure, shortened: as §2
# [6] = tested on: HCT-116; assay: Antitumor activity against human HCT116 cells xenografted in BALB/c-nu mouse assessed as tumor growth inhibition at 10 mg/kg, ip administered 3 times per week for 4 weeks measured every 2 to 3 days during treatment relative to control; assay type: functional; details: HCT-116, ip, route intraperitoneal, read-out: TGI
# Procedure, shortened: (§3)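 Female BALB/c-nu mice, 4−6 weeks old, acclimated one week, given 2 × 10^6 HCT116 cells sc in the flank. Dosing began near 100 mm3, about day 8; five mice per group. Dose in 0.5% Tween 80 in normal saline, 200 μL ip; controls got vehicle. Tumor volume by caliper = L × W × H/2. Study ended when control tumors averaged ~1300 mm3.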
# [7] = tested on: Mus musculus; assay: (§4) In vivo inhibition of Wnt/beta-catenin signaling pathway in human HCT116 cells xenografted in BALB/c-nu mouse assessed as downregulation of Ki-67 expression at 10 to 20 mg/kg, ip administered 3 times per week measured after 4 weeks by hematoxylin staining-based inverted phase-contrast microscopic analysis; assay type: functional, organism-based; details: HCT-116
# Procedure, shortened: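 Immunohistochemistry on xenograft tumor sections from ip-dosed mice. Ki-67 detected with anti-Ki67 antibody and an LSAB+ HRP system. Sections counterstained with hematoxylin and photographed under an inverted phase-contrast microscope at 200×.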
# [8] = tested on: Mus musculus; assay: as §4, with “beta-catenin” for “Ki-67”; assay type: functional, organism-based; details: HCT-116
# [9] = tested on: Mus musculus; assay: as §4, with “cyclin D1” for “Ki-67”; assay type: functional, organism-based; details: HCT-116
# [10] = tested on: Mus musculus; assay: In vivo inhibition of Wnt/beta-catenin signaling pathway in human HCT116 cells xenografted in BALB/c-nu mouse assessed as downregulation of survivin protein expression at 10 to 20 mg/kg, ip administered 3 times per week measured after 4 weeks by Western blot analysis; assay type: functional, organism-based; details: HCT-116
# Procedure, shortened: (§5)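 Part of each frozen xenograft tumor was thawed on ice and hand-homogenized in Complete Lysis Buffer. Protein was quantified and aliquots stored at −80 °C. Western blot: SDS-PAGE, PVDF transfer, ECL detection, compared with vehicle-treated tumors.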
# [11] = tested on: Mus musculus; assay: In vivo inhibition of Wnt/beta-catenin signaling pathway in human HCT116 cells xenografted in BALB/c-nu mouse assessed as downregulation of CMYC protein expression at 10 to 20 mg/kg, ip administered 3 times per week measured after 4 weeks by Western blot analysis; assay type: functional, organism-based; details: HCT-116; procedure, shortened: as §5
# [12] = tested on: Mus musculus; assay: In vivo inhibition of Wnt/beta-catenin signaling pathway in human HCT116 cells xenografted in BALB/c-nu mouse assessed as downregulation of CCND1 protein expression at 10 to 20 mg/kg, ip administered 3 times per week measured after 4 weeks by Western blot analysis; assay type: functional, organism-based; details: HCT-116; procedure, shortened: as §5
# [13] = tested on: Mus musculus; assay: In vivo inhibition of Wnt/beta-catenin signaling pathway in human HCT116 cells xenografted in BALB/c-nu mouse assessed as downregulation of NKD1 mRNA expression at 10 to 20 mg/kg, ip administered 3 times per week measured after 4 weeks by real-time PCR analysis; assay type: functional, organism-based; details: HCT-116
# Procedure, shortened: (§6)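 Frozen tumors from ip-dosed HCT116 xenograft mice were extracted with TRI reagent and reverse-transcribed. SYBR Green real-time PCR run 40 cycles of 95/56/72 °C. Expression by 2^−ΔΔCT normalized to β-actin, relative to vehicle-treated controls; quadruplicate.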
# [14] = tested on: Mus musculus; assay: In vivo inhibition of Wnt/beta-catenin signaling pathway in human HCT116 cells xenografted in BALB/c-nu mouse assessed as downregulation of PLAU mRNA expression at 10 to 20 mg/kg, ip administered 3 times per week measured after 4 weeks by real-time PCR analysis; assay type: functional, organism-based; details: HCT-116; procedure, shortened: as §6
# [15] = tested on: Mus musculus; assay: In vivo inhibition of Wnt/beta-catenin signaling pathway in human HCT116 cells xenografted in BALB/c-nu mouse assessed as downregulation of MMP7 mRNA expression at 10 to 20 mg/kg, ip administered 3 times per week measured after 4 weeks by real-time PCR analysis; assay type: functional, organism-based; details: HCT-116; procedure, shortened: as §6
# [16] = tested on: Mus musculus; assay: In vivo inhibition of Wnt/beta-catenin signaling pathway in human HCT116 cells xenografted in BALB/c-nu mouse assessed as downregulation of CMYC mRNA expression at 10 to 20 mg/kg, ip administered 3 times per week measured after 4 weeks by real-time PCR analysis; assay type: functional, organism-based; details: HCT-116; procedure, shortened: as §6
# [17] = tested on: Mus musculus; assay: In vivo inhibition of Wnt/beta-catenin signaling pathway in human HCT116 cells xenografted in BALB/c-nu mouse assessed as downregulation of CCND1 mRNA expression at 10 to 20 mg/kg, ip administered 3 times per week measured after 4 weeks by real-time PCR analysis; assay type: functional, organism-based; details: HCT-116; procedure, shortened: as §6
# [18] = tested on: Mus musculus; assay: Toxicity in BALB/c-nu mouse xenografted with human HCT116 cells assessed as change in body weight at 10 to 20 mg/kg, ip administered 3 times per week measured for 4 weeks; assay type: organism-based, HCT-116; parameters: dose 10-20 mg/kg, route intraperitoneal; details: in vivo, 672 h
# Procedure, shortened: (§7)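 Same HCT116 flank xenograft in female BALB/c-nu mice, five per group, dosed ip in 0.5% Tween 80/saline with vehicle controls. Toxicity was judged from lethality and body weight loss, with body weights tracked through the study.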
# [19] = tested on: Mus musculus; assay: Toxicity in BALB/c-nu mouse xenografted with human HCT116 cells assessed as overt toxicity at 10 to 20 mg/kg, ip administered 3 times per week measured for 4 weeks; assay type: organism-based, HCT-116; parameters: dose 10-20 mg/kg, route intraperitoneal; details: in vivo, 672 h; procedure, shortened: as §7
# [20] = tested on: HCT-116; assay: Antitumor activity against human HCT116 cells xenografted in BALB/c-nu mouse assessed as tumor growth inhibition at 20 mg/kg, ip administered 3 times per week for 4 weeks measured every 2 to 3 days during treatment relative to control; assay type: functional; details: HCT-116, ip, route intraperitoneal, read-out: TGI; procedure, shortened: as §3
# [21] = tested on: HCT-116; assay: Cytotoxicity against human HCT116 cells assessed as growth inhibition after 72 hrs by SRB assay; assay type: functional, cell-based; details: HCT-116, 72 h
# Procedure, shortened: (§8)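 HCT116 cells seeded at 6 × 10^3/well and grown 24 h. Day-zero plates fixed; others exposed 24, 48 or 72 h. Fixed with 10% TCA, stained with 0.4% SRB in 1% acetic acid, dye taken up in 10 mM Tris pH 10.0, read at 515 nm. Proliferation % = (compound − day zero)/(control − day zero) × 100. IC50 by nonlinear regression; four determinations.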
# [22] = tested on: HCT-116; assay: Cytotoxicity against human HCT116 cells assessed as growth inhibition after 48 hrs by SRB assay; assay type: functional, cell-based; details: HCT-116, 48 h; procedure, shortened: as §8
# [23] = tested on: HCT-116; assay: Cytotoxicity against human HCT116 cells assessed as growth inhibition after 24 hrs by SRB assay; assay type: functional, cell-based; details: HCT-116, 24 h; procedure, shortened: as §8
# [24] = tested on: HCT-116; assay: Cytotoxicity against human HCT116 cells assessed as growth inhibition after 24 to 72 hrs by SRB assay; assay type: functional, cell-based; procedure, shortened: as §8
# [25] = tested on: HCT-116; assay: Cytotoxicity against human HCT116 cells assessed as growth inhibition at 5 to 20 uM by SRB assay; assay type: functional, cell-based; details: TDE = time-dependent effect; procedure, shortened: as §8
# [26] = tested on: HCT-116; assay: Inhibition of Wnt/beta-catenin signaling pathway in human HCT116 cells assessed as downregulation of total beta-catenin protein expression at 5 to 10 uM after 24 to 48 hrs by Western blot analysis; assay type: cell-based
# Procedure, shortened: (§9)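 HCT116 cells treated 24 or 48 h. Lysed in RIPA buffer; equal protein run on 8−13% SDS-PAGE, blotted to PVDF, probed for β-catenin, c-myc and cyclin D1, detected by ECL. β-Actin served as internal standard; four determinations.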
# [27] = tested on: HCT-116; assay: Inhibition of Wnt/beta-catenin signaling pathway in human HCT116 cells assessed as downregulation of CMYC protein expression at 5 to 10 uM after 24 to 48 hrs by Western blot analysis; assay type: cell-based; procedure, shortened: as §9
# [28] = tested on: HCT-116; assay: Inhibition of Wnt/beta-catenin signaling pathway in human HCT116 cells assessed as downregulation of CCND1 protein expression at 5 to 10 uM after 24 to 48 hrs by Western blot analysis; assay type: cell-based; procedure, shortened: as §9
# [29] = tested on: HCT-116; assay: Inhibition of Wnt/beta-catenin signaling pathway in human HCT116 cells assessed as downregulation of NKD1 mRNA expression at 5 to 10 uM after 12 hrs by real-time PCR analysis; assay type: cell-based; procedure, shortened: as §1
# [30] = tested on: HCT-116; assay: Inhibition of Wnt/beta-catenin signaling pathway in human HCT116 cells assessed as downregulation of DKK1 mRNA expression at 5 to 10 uM after 12 hrs by real-time PCR analysis; assay type: cell-based; procedure, shortened: as §1
# [31] = tested on: HCT-116; assay: Inhibition of Wnt/beta-catenin signaling pathway in human HCT116 cells assessed as downregulation of AXIN2 mRNA expression at 5 to 10 uM after 12 hrs by real-time PCR analysis; assay type: cell-based; procedure, shortened: as §1
# [32] = tested on: HCT-116; assay: Inhibition of Wnt/beta-catenin signaling pathway in human HCT116 cells assessed as downregulation of PLAU mRNA expression at 5 to 10 uM after 12 hrs by real-time PCR analysis; assay type: cell-based; procedure, shortened: as §1
# [33] = tested on: HCT-116; assay: Inhibition of Wnt/beta-catenin signaling pathway in human HCT116 cells assessed as downregulation of MMP7 mRNA expression at 5 to 10 uM after 12 hrs by real-time PCR analysis; assay type: cell-based; procedure, shortened: as §1
# [34] = tested on: HCT-116; assay: Inhibition of Wnt/beta-catenin signaling pathway in human HCT116 cells assessed as downregulation of CMYC mRNA expression at 5 to 10 uM after 12 hrs by real-time PCR analysis; assay type: cell-based; procedure, shortened: as §1
smiles,measurement,setting,value
O=C/C=C/c1ccccc1O [2-HYDROXYCINNAMALDEHYDE],inhibition,[1],Active
same,inhibition,[2],Active
same,inhibition,[3],Dose-dependent effect
same,inhibition,[4],inactive
same,inhibition,[5],Dose-dependent effect
same,inhibition in vivo at 10 mg/kg,[6],52%
same,inhibition,[7],Active
same,inhibition,[8],Active
same,inhibition,[9],Active
same,inhibition,[10],Active
same,inhibition,[11],Active
same,inhibition,[12],Active
same,inhibition,[13],Active
same,inhibition,[14],Active
same,inhibition,[15],Active
same,inhibition,[16],Active
same,inhibition,[17],Active
same,Activity,[18],Non-toxic
same,Activity,[19],Non-toxic
same,inhibition in vivo at 20 mg/kg,[20],69%
same,IC50,[21],6.17 µM
same,IC50,[22],6.62 µM
same,IC50,[23],8.14 µM
same,Activity,[24],Dose-dependent effect
same,Activity,[25],tde
same,inhibition,[26],Active
same,inhibition,[27],Active
same,inhibition,[28],Active
same,inhibition,[29],Active
same,inhibition,[30],Active
same,inhibition,[31],Active
same,inhibition,[32],Active
same,inhibition,[33],Active
same,inhibition,[34],Active
